The target in series [1] is T1, Carbonic anhydrase (Candida albicans (strain SC5314 / ATCC MYA-2876) (Yeast)) (UniProt Q5AJ71).
T1 sequence (whole entry): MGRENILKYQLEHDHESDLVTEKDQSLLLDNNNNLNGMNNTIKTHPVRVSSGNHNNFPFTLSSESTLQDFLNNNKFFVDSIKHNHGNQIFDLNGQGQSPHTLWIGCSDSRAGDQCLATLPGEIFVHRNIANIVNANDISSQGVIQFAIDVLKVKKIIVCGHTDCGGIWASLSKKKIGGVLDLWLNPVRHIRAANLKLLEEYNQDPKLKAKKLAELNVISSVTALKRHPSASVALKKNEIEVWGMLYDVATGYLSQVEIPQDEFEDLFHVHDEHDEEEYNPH
Kind of series: Activation of Candida albicans beta-carbonic anhydrase Nce103 by stopped flow CO2 hydration assay. An outline of the steps:
(§1)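 Recombinant enzyme (prepared as in earlier work) preincubated with activator 15 min at room temperature. Stopped-flow CO2 hydration at 25 °C followed for 10 s, read with phenol red (0.2 mM) at 557 nm. Buffer was 20 mM Tris pH 8.3 with 20 mM NaClO4. CO2 ranged 1.7–17 mM. Initial velocity came from at least six traces of the first 5–10% of reaction, with the uncatalyzed rate subtracted. KA was fitted from activation versus activator concentration, using dilutions from a 10 mM aqueous stock. Mean of at least three determinations.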

Series [2] deals with T2, Carbonic anhydrase 2 (Cryptococcus neoformans) (UniProt Q3I4V7).
T2 sequence (whole entry): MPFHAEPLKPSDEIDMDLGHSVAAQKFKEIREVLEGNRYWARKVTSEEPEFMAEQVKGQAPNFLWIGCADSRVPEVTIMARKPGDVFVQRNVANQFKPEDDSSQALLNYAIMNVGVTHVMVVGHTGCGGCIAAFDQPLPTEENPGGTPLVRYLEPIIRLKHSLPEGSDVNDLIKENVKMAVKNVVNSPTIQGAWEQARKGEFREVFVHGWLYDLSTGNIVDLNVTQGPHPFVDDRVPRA
Kind of series: Activation of Cryptococcus neoformans beta-carbonic anhydrase Can2 by stopped flow CO2 hydration assay. An outline of the steps:
as §1

Substrate in series [3]: NCCc1c[nH]cn1
Particulars: Cryptococcus neoformans; 10 uM.

Substrate in series [4]: NCCc1c[nH]cn1
The settings on record: Cryptococcus neoformans.

Substrate in series [5]: NCCc1c[nH]cn1
The settings on record: Candida albicans; 10 uM.

Substrate in series [6]: NCCc1c[nH]cn1
The settings on record: Candida albicans.

On to `NCCc1c[nH]cn1`, for which the values for the KA in series [1] and in series [2] were 18.4 µM and 33.2 µM, respectively.

As to `NCCN1CCOCC1`, the results for the KA in series [1] and in series [2] were 25.4 µM and 40.1 µM, respectively.

`N[C@@H](Cc1ccccc1)C(=O)O`: the figures for the KA in series [1] and in series [2] were 15.5 µM and 44.1 µM, respectively.

Take `CNC[C@@H](O)c1ccc(O)c(O)c1`: the KA came out at 13.2 µM in series [1] and 32.8 µM in series [2].

On to `NCCc1ccc(O)c(O)c1`, for which the KA was 18.5 µM in series [1] and 34.6 µM in series [2].

On to `N[C@H](Cc1ccc(O)c(O)c1)C(=O)O`, for which the KA in series [1] was found to be 2.5 µM; in series [2], 35.1 µM.

As to `N[C@@H](Cc1c[nH]cn1)C(=O)O`, the results for the KA in series [1] and in series [2] were 24.1 µM and 45 µM, respectively.

Take `N[C@@H](Cc1ccc(O)c(O)c1)C(=O)O`: the KA in series [1] came to 0.96 µM; in series [2] it was 43.3 µM.

Take `NCCN1CCNCC1`: the KA in series [1] was 17.3 µM; in series [2] it was 44.9 µM.

Take `Nc1ccc(C[C@H](N)C(=O)O)cc1`: the KA in series [1] turned out to be 23.7 µM; in series [2], 30.4 µM.

With `N[C@H](Cc1c[nH]cn1)C(=O)O`, the KA is 19.5 µM in series [1] and 47.2 µM in series [2].

Regarding `N[C@H](Cc1ccccc1)C(=O)O`, the KA in series [1] stood at 8.4 µM; in series [2] it was 45.2 µM.

Regarding `N[C@@H](Cc1c[nH]c2ccccc12)C(=O)O`, the figures for the KA in series [1] and in series [2] were 19.2 µM and 28.7 µM, respectively.

`NCCc1c[nH]c2ccc(O)cc12`: the values for the KA in series [1] and in series [2] were 28.6 µM and 46.7 µM, respectively.

For `N[C@@H](Cc1ccc(O)cc1)C(=O)O`, the KA in series [1] came to 46.1 µM; in series [2] it was 29.5 µM.

For `NCCc1ccccn1`, the KA worked out at 30.2 µM in series [1] and 46.3 µM in series [2].

As for `NCc1ccccn1`, the KA is 29.1 µM in series [1] and 47 µM in series [2].

Take `N[C@H](Cc1c[nH]c2ccccc12)C(=O)O`: the values for the KA in series [1] and in series [2] were 43 µM and 42.1 µM, respectively.

B1: Carbonic anhydrase 2 (Cryptococcus neoformans), Q3I4V7 (protein)
chain: T2 sequence (whole entry)
The term Km denotes the substrate concentration at which the rate is half of its maximum. With B1, the results for the kcat in series [3] and in series [4] were 6.8 ×10⁵ /s and 3.9 ×10⁵ /s, respectively. The Km in series [4] is 9 mM.

B2: Carbonic anhydrase (Candida albicans (strain SC5314 / ATCC MYA-2876) (Yeast)), Q5AJ71 (protein)
chain: T1 sequence (whole entry)
Regarding B2, the kcat in series [5] came to 20.1 ×10⁵ /s; in series [6], 8 ×10⁵ /s. Moreover, the Km in series [6] was 8.2 mM.

These data come from ChEMBL document CHEMBL1156841, “Carbonic anhydrase activators: activation of the beta-carbonic anhydrases from the pathogenic fungi Candida albicans and Cryptococcus neoformans with amines and amino acids” (Bioorg Med Chem, 2010).
